Compounds with a hit are over-represented: about 3.1% of the library has one in this group of screens.
NadD inh – inhibitors of S. aureus NadD, primary screen, biochemical, colorimetric, uHTS; Nicotinate-nucleotide adenylyltransferase NadD (Staphylococcus aureus N315); AID 602399, 2012; purified NadD enzyme, colorimetric absorbance read-out; inhibition, % at 20 µM; 360,000 tested, 0.78% active; in the data active means inhibition above about 26%
PP5 primary – PP5 phosphatase inhibitors, primary screen, biochemical, fluorescence. Serine/threonine-protein phosphatase 5 (Homo sapiens), P53041. purified PP5c, OMFP substrate fluorescence. inhibition, % at 6.7 µM. 320,000 tested, 0.18% active. AID 1987, 2009;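 active means inhibition above the campaign's mean inhibition across all tested compounds plus 3 SD, cut at about 9.5% in these data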
Target sequence (P53041 whole entry, looked up): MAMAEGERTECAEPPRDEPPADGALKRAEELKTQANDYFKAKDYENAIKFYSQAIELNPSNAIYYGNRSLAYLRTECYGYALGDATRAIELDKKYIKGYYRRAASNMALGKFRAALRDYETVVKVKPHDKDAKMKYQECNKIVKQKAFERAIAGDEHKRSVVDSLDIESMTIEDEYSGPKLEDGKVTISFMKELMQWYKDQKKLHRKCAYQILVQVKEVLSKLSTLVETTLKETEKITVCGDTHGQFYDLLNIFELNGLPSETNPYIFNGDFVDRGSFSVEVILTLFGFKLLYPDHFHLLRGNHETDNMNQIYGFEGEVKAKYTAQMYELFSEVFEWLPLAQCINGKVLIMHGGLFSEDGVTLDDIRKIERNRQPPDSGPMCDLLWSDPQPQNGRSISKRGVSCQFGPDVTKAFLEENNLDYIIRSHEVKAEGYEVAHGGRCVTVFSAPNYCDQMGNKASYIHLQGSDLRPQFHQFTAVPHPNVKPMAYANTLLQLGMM
Fh CTSL1 inh – Fasciola hepatica cathepsin L1 inhibitors, primary screen, counter-screen for PFM18AAP inhibitor project, biochemical, QFRET, fluorogenic peptide substrate | 300,000 tested, 0.49% active | AID 1906, 2009 | recombinant F. hepatica cathepsin L1, Z-Leu-Arg-MCA fluorescence | inhibition, % at 5.96 µM;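 active means inhibition above the mean of all tested compounds plus 3 SD, set per screening campaign, cut at about 17% in these data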
Myeloid diff MLP – induction of myeloid progenitor differentiation, primary screen, cell-based, flow cytometry, MLPCN library; ER-HoxA9 myeloid progenitors, lysozyme-GFP differentiation; calls only at 10 µM; 360,000 tested, 1% active; AID 624256, 2012;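 active means normalized GFP-positive differentiation at or above the plate's own cutoff, the solvent-only control mean plus 3 SD; inconclusive means no clear call, values can overlap the other calls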;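 further: cells exposed to compound for four days before flow analysis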
PP1 inh – PP1-alpha phosphatase inhibitors, primary screen, counter-screen for PP5 inhibitor project, biochemical, fluorescence, OMFP substrate, single point; Serine/threonine-protein phosphatase PP1-alpha catalytic subunit (Homo sapiens), P62136; purified PP1alpha; inhibition, % at 6.7 µM; 320,000 tested, 0.9% active; AID 2235, 2010;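 active means inhibition above the mean inhibition of all tested compounds plus 3 SD, computed separately for each screening campaign, cut at about 15% in these data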
HCV core dimer – inhibitors of HCV core protein dimerization, primary screen, biochemical, TR-FRET, high-throughput; TR-FRET GST/Flag-core106 dimerization, 1536-well; 300,000 tested, 0.33% active; inhibition, % at 5 µM;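 active means inhibition above the mean of all tested compounds plus 3 SD, set per screening campaign, cut at about 45% in these data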
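Test system: GST/Flag-tagged HCV core106 proteins; Medium: KF-containing HEPES buffer, pH 7.45, DTT, CHAPS, BSA; Times: compound-protein-antibody incubation 4 h at 22.5 °C; Detection: TR-FRET 671 and 617 nm emission; Benchmarks: wells lacking GST-core106 and wells with excess unlabelled core106.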
Myeloid diff – inducers of myeloid progenitor differentiation, confirmation, cell-based, GFP/Mac1 flow cytometry, cherry pick 01; calls only; shares compounds with Myeloid diff MLP; ER-HoxA9 myeloid progenitors, GFP/Mac1 double-positive flow; 2,300 tested, 2% active;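 active means share of green or green-and-red cells above 9 and 9% in run 1 or 4 and 3% in run 2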
GFP autofluor – compound fluorescence in myeloid differentiation counter-screen; AID 651707; fluorescence response, % (concentration not given with the values); shares compounds with Myeloid diff MLP; ER-HoxA9 myeloid progenitors, no estrogen, GFP autofluorescence flow cytometry; vehicle wells 0%, positive control 100%; 2,300 tested, 7.4% active;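 active means over 5% cells positive for green fluorescent reporter, or over 2% positive for both it and APC stain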
Each line names hits and unclear results; the compound was inactive in the other large screens (follow-up assays come after a bar, where shown).

Cc1cc2nc(-c3ccco3)c(CC(C)(C)C)n2c(C)c1Br	none (no result: PP5 primary, Fh CTSL1 inh, PP1 inh, HCV core dimer)
Cc1nc2ccc(S(=O)(=O)NCC(=O)Nc3ccc(F)cc3)cc2s1	none
C=Cn1cc[n+](CC(=O)c2ccc(OC)cc2)c1	Myeloid diff MLP active | Myeloid diff inactive | GFP autofluor inactive
CSC1=NSC2=NC(=O)/C(=C/c3coc4ccccc4c3=O)C(=N)N12	none
COc1ccc(S(=O)(=O)NC2CC(=O)N(c3cccc(F)c3)C2)cc1OC (stereo not drawn)	none
CC(C)(C)OC(=O)N1CCC[C@H]1C(=O)NCc1ccc(F)cc1F	none (no result: PP5 primary, Fh CTSL1 inh, PP1 inh, HCV core dimer)
COc1ccc(N(CC(=O)NC2CCCC2)C(=O)Cn2nnc(-c3ccc(C)cc3)n2)cc1OC	none | Myeloid diff inactive | GFP autofluor inactive
CCOC(=O)c1ccc(N=c2sc(C(=O)OC)cc(=O)n2Cc2ccc3c(c2)OCO3)cc1	none
COc1ccccc1OCc1ccc(C(=O)NN)cc1	none | Myeloid diff inactive | GFP autofluor inactive
Cn1ccc2c(-c3ccc(C(C)(C)C)cc3)cc3c(c21)C1CCC3O1 (stereo not drawn)	Myeloid diff MLP active (no result: PP5 primary, Fh CTSL1 inh, PP1 inh, HCV core dimer) | Myeloid diff active | GFP autofluor inactive
Cc1cccc(N2CCN(C(=O)C3CCN(S(=O)(=O)N4CCOCC4)CC3)CC2C)c1 (stereo not drawn)	Myeloid diff MLP active | Myeloid diff inactive | GFP autofluor inactive
O=S(=O)(NC1CCN(Cc2ccccc2)CC1)c1cccc2cccnc12	none | Myeloid diff inactive | GFP autofluor inactive
COc1ccc(C(=O)OCc2cc(C)ccc2C)cc1S(=O)(=O)N1CCCC1	Myeloid diff MLP active (no result: Fh CTSL1 inh, HCV core dimer) | Myeloid diff inactive | GFP autofluor inactive
CNc1ccc(C(=O)OCC(=O)NCc2ccc3c(c2)OCO3)cc1[N+](=O)[O-]	none (no result: Fh CTSL1 inh, HCV core dimer)
Fc1ccccc1N1CCN(C2CCCN(Cc3ccccc3C(F)(F)F)C2)CC1 (stereo not drawn)	Myeloid diff MLP active | Myeloid diff inactive | GFP autofluor inactive
O=C(Nc1ccccc1)/C(=C/c1cccc(Br)c1)NC(=O)c1ccco1	Myeloid diff MLP active | Myeloid diff inactive | GFP autofluor inactive
OCc1cccc(-c2csc(C(O)c3ccccc3)n2)c1 (stereo not drawn)	none (no result: PP5 primary, Fh CTSL1 inh, PP1 inh, HCV core dimer)
Cc1cc(C)c(C#N)c(SCC(O)CS(=O)(=O)Cc2ccccc2)n1 (stereo not drawn)	none | Myeloid diff inactive | GFP autofluor inactive
Cn1c(C(=O)N2CCN(c3ccc(Cl)cc3)CC2)cc2c(=O)[nH]c3ccccc3c21	none
N#CC1=C(N)OC2=C(CC/C2=C\c2ccccc2Cl)C1c1ccccc1Cl (stereo not drawn)	none
CCc1ccc(NC(=O)CSCc2ccc(C(=O)O)cc2)cc1	none | Myeloid diff inactive | GFP autofluor inactive
N#Cc1ccccc1/C=N/Nc1nc(-c2ccccc2)c2cc(Br)ccc2n1	none
CCCn1cc(SCC(=O)NC2CCCC2)c2ccccc21	none
O=C(O)c1ccccc1N/N=C/c1c(Sc2nnnn2-c2ccccc2)nc2ccccn2c1=O	Myeloid diff MLP active | Myeloid diff active | GFP autofluor inactive
O=C(O)C1CCCN1c1ncnc2c1oc1ccccc12 (stereo not drawn)	Myeloid diff MLP active | Myeloid diff inactive | GFP autofluor 6.6
c1ccc2[nH]c(-c3ccc4c(c3)OCO4)nc2c1	none
Cc1ccc(S(=O)(=O)N2CCCCC2CCNC(=O)C(=O)Nc2ccccc2F)cc1 (stereo not drawn)	Myeloid diff MLP active | Myeloid diff inactive | GFP autofluor inactive
CC1Cc2c([nH]c(=O)n(-c3ccccc3)c2=O)O1 (stereo not drawn)	none (no result: PP5 primary, Fh CTSL1 inh, PP1 inh, HCV core dimer) | Myeloid diff inactive | GFP autofluor inactive
Oc1cccc(Nc2nc(O)c(/C=C3\C=Nc4ccccc43)s2)c1	Myeloid diff MLP active | Myeloid diff inactive | GFP autofluor inactive
O=C(NCc1ccccn1)[C@@H]1CCCN1C(=O)[C@@H]1CCCN1C(=O)c1cccc(Cl)c1	none (no result: PP5 primary, Fh CTSL1 inh, PP1 inh, HCV core dimer) | Myeloid diff inactive | GFP autofluor inactive
CC1(CCc2ccccc2)NC(=O)N(CC(=O)Nc2c(F)cccc2F)C1=O (stereo not drawn)	none (no result: PP5 primary, Fh CTSL1 inh, PP1 inh, HCV core dimer)
Cc1ccc(-c2nnc(-c3ccc(NC(=O)Cc4cccs4)cc3)o2)cc1	Myeloid diff MLP active | Myeloid diff inactive | GFP autofluor inactive
CC(=O)NC1C(=O)N(CCN2CCOCC2)c2ccc(Cl)cc21 (stereo not drawn)	none (no result: PP5 primary, Fh CTSL1 inh, PP1 inh, HCV core dimer)
CCOC(=O)c1ccccc1NS(=O)(=O)c1ccccc1F	Myeloid diff MLP active | Myeloid diff inactive | GFP autofluor inactive
Cc1ccc(NC(=O)Cn2c(O)c(N=NC(N)=O)c3ccccc32)cc1	none
Cc1noc(C)c1S(=O)(=O)Nc1ccc2c(c1)C(=O)N([C@H](C)CO)C[C@H](C)[C@@H](CN(C)C(=O)NC1CCCCC1)O2	none (no result: PP5 primary, Fh CTSL1 inh, PP1 inh, HCV core dimer)
COc1cccc(NC(=O)N(C)C[C@@H]2Oc3cc(Br)ccc3S(=O)(=O)N([C@@H](C)CO)C[C@H]2C)c1	none (no result: PP5 primary, Fh CTSL1 inh, PP1 inh, HCV core dimer)
O=C(COC(=O)c1cc(S(=O)(=O)N2CCCC2)ccc1O)Nc1ccc(F)cc1F	none (no result: PP5 primary, Fh CTSL1 inh, PP1 inh, HCV core dimer)
N#C/C(=C\c1ccc([N+](=O)[O-])cc1)C(=O)NCCCn1ccnc1	none
COc1ccccc1Cc1c(-c2cccc(Cl)c2)nc2ccc(Br)cn12	Myeloid diff MLP active (no result: PP5 primary, Fh CTSL1 inh, PP1 inh, HCV core dimer) | Myeloid diff inactive | GFP autofluor 41
COc1ccc(Cl)cc1NC(=O)CN(C)C(=O)C1CCN(C(=O)Nc2ccccc2)CC1	none (no result: Fh CTSL1 inh, HCV core dimer)
COC(=O)c1ccc2c(c1)NC(=O)c1ccccc1S2	none
CC(=O)Nc1ccc(-c2ccnc3c2CC(C(=O)Nc2cccc(C(F)(F)F)c2)O3)cc1 (stereo not drawn)	Myeloid diff MLP active (no result: PP5 primary, Fh CTSL1 inh, PP1 inh, HCV core dimer) | Myeloid diff inactive | GFP autofluor inactive
O=C(Nc1cccc2ccccc12)/C(=C/c1cccc([N+](=O)[O-])c1)NC(=O)c1cccs1	none
CCC(=O)Nc1ccc(N2CCCCC2)cc1	none
O=C(NCCc1ccco1)C(=O)NCC1CCCN1S(=O)(=O)c1ccccc1 (stereo not drawn)	Myeloid diff MLP active | Myeloid diff inactive | GFP autofluor inactive
C[C@H](CO)N1C[C@H](C)[C@H](CN(C)Cc2ccncc2)Oc2cc(-c3ccccc3F)ccc2S1(=O)=O	none (no result: PP5 primary, Fh CTSL1 inh, PP1 inh, HCV core dimer) | Myeloid diff inactive | GFP autofluor inactive
C#CCn1c(CCNC(=O)c2ccco2)nc2ccccc21	Myeloid diff MLP inconclusive
Cc1cc(O)c(C(=O)/C=C/c2ccccc2O)c(=O)o1	none (no result: PP5 primary, Fh CTSL1 inh, PP1 inh, HCV core dimer)
N#Cc1cc(C#N)c(SCC(=O)N2CC(=O)Nc3ccccc32)nc1N	none (no result: Fh CTSL1 inh, HCV core dimer) | Myeloid diff inactive | GFP autofluor inactive
C#CCCC/C(=C\C(=O)N(C)[C@H](C(=O)N(C)[C@H](C(=O)N(C)[C@H](C(=O)N(C)[C@H](C(N)=O)C(C)C)C(C)C)C(C)C)C(C)C)OC	none (no result: PP5 primary, Fh CTSL1 inh, PP1 inh, HCV core dimer) | Myeloid diff inactive | GFP autofluor inactive

Screens (PubChem)
